In ChEMBL document CHEMBL3739264, “Synthesis and bio-evaluation of novel quinolino-stilbene derivatives as potential anticancer agents” (Bioorg Med Chem, 2015):
Activity calls are given as the source filed them. The calls are words filed in the database; no cut-off is given here.

Columns and labels:
[1] = Cell cycle arrest in human MCF10A cells assessed as accumulation at S phase at 6 uM after 72 hrs by flow cytometry analysis relative to control; format: functional, cell-based; details: MCF-10A
In short: (§1)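 About 1 × 10^6 cells per plate seeded overnight, then treated with compound and harvested at set times. Cells fixed in 75% ethanol at -20°C for 12-24 h and stained 1 h with 100 µg/ml PI, 100 µg/ml RNase A and 0.3% NP-40 in PBS. DNA content measured by flow cytometry; phase fractions compared with sham-treated cells.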

HeLa [2] = experiment: Cell cycle arrest in human HeLa cells assessed as accumulation at G0-G1 phase at 6 uM after 12 hrs by flow cytometry analysis relative to control; format: functional; in short: as §1
[3] = Cell cycle arrest in human MCF10A cells assessed as accumulation at G2/M phase at 6 uM after 24 hrs by flow cytometry analysis relative to control; format: functional, cell-based; details: MCF-10A; in short: as §1
HeLa [4] = experiment: Cell cycle arrest in human HeLa cells assessed as accumulation at G2/M phase at 6 uM after 12 hrs by flow cytometry analysis relative to control; format: functional; in short: as §1
HeLa [5] = experiment: Decrease of Wee-1 level in human HeLa cells at 6 uM after 48 hrs by Western blot analysis
HeLa [6] = experiment: Cell cycle arrest in human HeLa cells assessed as accumulation at S phase at 6 uM after 12 hrs by flow cytometry analysis relative to control; format: functional; in short: as §1
[7] = Cell cycle arrest in human MCF10A cells assessed as accumulation at G2/M phase at 6 uM after 72 hrs by flow cytometry analysis relative to control; format: functional, cell-based; details: MCF-10A; in short: as §1
MDA-MB-231 [8] = experiment: Cell cycle arrest in human MDA-MB-231 cells assessed as accumulation at sub-G1 phase at 6 uM after 48 hrs by flow cytometry analysis relative to control; format: functional
In short: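 Cells seeded overnight at about 1 × 10^6 per plate, treated next morning, and harvested at set times. Fixed in 75% ethanol at -20°C for 12-24 h, then stained 1 h in PBS with 0.3% NP-40, 100 µg/ml RNase A and 100 µg/ml propidium iodide. Phase distribution read from DNA content by flow cytometry against sham-treated cells.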

MDA-MB-231 [9] = experiment: Cell cycle arrest in human MDA-MB-231 cells assessed as accumulation at G2/M phase at 6 uM after 72 hrs by flow cytometry analysis relative to control; format: functional; in short: as §1
MDA-MB-231 [10] = experiment: Cell cycle arrest in human MDA-MB-231 cells assessed as accumulation at G2/M phase at 6 uM after 12 hrs by flow cytometry analysis relative to control; format: functional; in short: as §1
[11] = Cell cycle arrest in human MCF10A cells assessed as accumulation at G2/M phase at 6 uM after 48 hrs by flow cytometry analysis relative to control; format: functional, cell-based; details: MCF-10A; in short: as §1
[12] = Cell cycle arrest in human MCF10A cells assessed as accumulation at S phase at 6 uM after 12 hrs by flow cytometry analysis relative to control; format: functional, cell-based; details: MCF-10A; in short: as §1
HeLa [13] = experiment: Increase of histone 3 phosphorylation at Ser10 level in human HeLa cells at 6 uM after 48 hrs by Western blot analysis; format: functional, cell-based
In short: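 HeLa cells were sham-treated or given 6 µM and collected at set times. Lysed on ice in Tris pH 7.4/NaCl/EDTA/1% Triton X-100 with PMSF and protease inhibitors. 30-40 µg protein run on 8 or 10% gels, blotted to PVDF, probed overnight at 4°C and detected by ECL. Band levels normalized to GAPDH.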

MCF7 = experiment: Antiproliferative activity against human MCF7 cells after 72 hrs by SRB assay; format: functional, cell-based; details: MCF7, 72 h
In short: (§2)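 Cells seeded at 4,000-5,000/well for 16 h, then exposed 72 h to serial dilutions of compound in DMSO; sham DMSO as 100% and TCA-treated wells as 0%. IC50 from sigmoidal dose-response curves; two biological replicates, four technical each.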

HeLa [14] = experiment: Cell cycle arrest in human HeLa cells assessed as accumulation at G2/M phase at 6 uM after 72 hrs by flow cytometry analysis relative to control; format: functional; in short: as §1
[15] = Antiproliferative activity against human 184B5 cells after 72 hrs by SRB assay; format: cell-based; details: 184B5, 72 h
In short: as §2, with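 “0%. Fixed in 10% TCA at 4°C for 1 h, stained with 0.4% SRB for 30 min, dye solubilised in 10 mmol Tris pH 10.5, read at 540 nm.” for “0%.”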

[16] = Cell cycle arrest in human MCF10A cells assessed as accumulation at sub-G1 phase at 6 uM after 72 hrs by flow cytometry analysis relative to control; format: functional, cell-based; details: MCF-10A; in short: as §1
[17] = Cell cycle arrest in human MCF10A cells assessed as accumulation at sub-G1 phase at 6 uM after 24 hrs by flow cytometry analysis relative to control; format: functional, cell-based; details: MCF-10A; in short: as §1
HeLa [18] = experiment: Cell cycle arrest in human HeLa cells assessed as accumulation at G2/M phase at 6 uM after 48 hrs by flow cytometry analysis relative to control; format: functional; in short: as §1
HeLa [19] = experiment: Induction of apoptosis in human HeLa cells assessed as popcorn like morphology at 6 uM after 48 hrs by time lapse microscopy analysis; format: functional, cell-based
In short: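 Treated HeLa cells were followed by time-lapse microscopy, with images taken at set time points.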

MDA-MB-231 [20] = experiment: Cell cycle arrest in human MDA-MB-231 cells assessed as accumulation at G2/M phase at 6 uM after 48 hrs by flow cytometry analysis relative to control; format: functional; in short: as §1
[21] = Cell cycle arrest in human MCF10A cells assessed as accumulation at sub-G1 phase at 6 uM after 12 hrs by flow cytometry analysis relative to control; format: functional, cell-based; details: MCF-10A; in short: as §1
HeLa [22] = experiment: Induction of DNA damage in human HeLa cells at 6 uM after 48 hrs by immunostaining; format: functional, cell-based
In short: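 γH2A.X (phospho-Ser139) immunostaining, with HeLa at 6 µM for 24 or 48 h and MDA-MB468 at 1 µM. Cells on coverslips fixed and permeabilized in ice-cold methanol at -20°C. Blocked in 1% FBS, primary antibody 1:200 overnight at 4°C, then fluorophore-conjugated secondary 1 h. DNA counterstained with DRAQ5.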

HeLa [23] = experiment: Cell cycle arrest in human HeLa cells assessed as accumulation at S phase at 6 uM after 48 hrs by flow cytometry analysis relative to control; format: functional; in short: as §1
HeLa [24] = experiment: Cell cycle arrest in human HeLa cells assessed as accumulation at S phase at 6 uM after 72 hrs by flow cytometry analysis relative to control; format: functional; in short: as §1
[25] = Cell cycle arrest in human MCF10A cells assessed as accumulation at S phase at 6 uM after 48 hrs by flow cytometry analysis relative to control; format: functional, cell-based; details: MCF-10A; in short: as §1
HeLa [26] = experiment: Cell cycle arrest in human HeLa cells assessed as accumulation at sub-G1 phase at 6 uM after 12 hrs by flow cytometry analysis relative to control; format: functional; in short: as §1
HeLa [27] = experiment: Cell cycle arrest in human HeLa cells assessed as accumulation at G0-G1 phase at 6 uM after 24 hrs by flow cytometry analysis relative to control; format: functional; in short: as §1
HeLa [28] = experiment: Cell cycle arrest in human HeLa cells assessed as accumulation at G2/M phase at 6 uM after 24 hrs by flow cytometry analysis relative to control; format: functional; in short: as §1
HeLa [29] = experiment: Cell cycle arrest in human HeLa cells assessed as accumulation at sub-G1 phase at 6 uM after 48 hrs by flow cytometry analysis relative to control; format: functional; in short: as §1

FC(F)(F)c1cccc(/C=C\c2cc3ccccc3nc2Cl)c1
Activity [1]: 12.1%
Activity (HeLa [2]): 8%
Activity [3]: 8.3%
Activity (HeLa [4]): 78.9%
Activity (HeLa [5]): Active
Activity (HeLa [6]): 8.9%
Activity [7]: 4.9%
Activity (MDA-MB-231 [8]): 23.8%
Activity (MDA-MB-231 [9]): 14.4%
Activity (MDA-MB-231 [10]): 47.4%
Activity [11]: 6.2%
Activity [12]: 52.9%
Activity (HeLa [13]): Active
IC50 (MCF7): 3.53 µM
Activity (HeLa [14]): 12.1%
IC50 [15]: 6.15 µM
Activity [16]: 12.1%
Activity [17]: 7.3%
Activity (HeLa [18]): 23.9%
Activity (HeLa [19]): Active
Activity (MDA-MB-231 [20]): 18.6%
Activity [21]: 3.4%
Activity (HeLa [22]): inactive
Activity (HeLa [23]): 12.9%
Activity (HeLa [24]): 17.7%
Activity [25]: 17.9%
Activity (HeLa [26]): 3.6%
Activity (HeLa [27]): 16.2%
Activity (HeLa [28]): 56.9%
Activity (HeLa [29]): 40.6%
